Tests used:
Assay type in all cases: functional
Rattus norvegicus [1] = species: Rattus norvegicus; assay: Antiinflammatory activity was assessed improvement of adjuvant induced arthritis in rats, determined by joint mobility of the paw; set-up: concentration or dose not given beside the values
Procedure, shortened: (§1)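 Adjuvant arthritis was induced in female Sprague–Dawley rats (150–170 g, groups of six) by right-hind-paw plantar injection of killed tubercle bacillus in paraffin. Treatment was 33 mg/kg orally, daily for 14 days, starting the day before adjuvant. Joint involvement was scored as the angle through which the hind paws moved easily, given as percent change versus nontreated controls.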

Cavia porcellus [2] = species: Cavia porcellus; assay: Tested for effect on the production of cyclooxygenase (COX) metabolite, PGF2-alpha (prostaglandin F2-alpha) of arachidonic acid in guinea pig peritoneal polymorphonuclear neutrophils at 30 uM concentration
Procedure, shortened: (§2)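 Guinea pig peritoneal PMNs were incubated with [14C]arachidonic acid and stimulated with calcium ionophore A23187. Compounds were tested at 30 μM in 0.1 N NaOH–Krebs Ringer bicarbonate buffer. Radiolabeled cyclooxygenase and lipoxygenase products were identified by HPLC and GC-MS, separated by TLC and quantified by automatic scanning.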

Cavia porcellus [3] = species: Cavia porcellus; assay: Tested for effect on the production of cyclooxygenase (COX) metabolite, TXB2 of arachidonic acid in guinea pig peritoneal polymorphonuclear neutrophils at 30 uM concentration; procedure, shortened: as §2
Cavia porcellus [4] = species: Cavia porcellus; assay: Tested for effect on the production of Lipoxygenase (LO) metabolite, 5,12-diHETE in guinea pig peritoneal polymorphonuclear neutrophils at 30 uM concentration; procedure, shortened: as §2
Rattus norvegicus [5] = assay: Antiinflammatory activity was assessed by the ability to improve the adjuvant induced arthritis in left secondary lesion in rats at oral doses, 33 mg/kg (volume change in the injected paw measured from day 9 to day 18)
Cavia porcellus [6] = species: Cavia porcellus; assay: Tested for effect on the production of cyclooxygenase (COX) metabolite, PGE-2 (prostaglandin E2) of arachidonic acid in guinea pig peritoneal polymorphonuclear neutrophils at 30 uM concentration; procedure, shortened: as §2
Rattus norvegicus [7] = assay: Antiinflammatory activity was assessed by the ability to improve the adjuvant induced arthritis in right primary lesion in rats at oral doses, 33 mg/kg (volume change in the injected paw measured from day 0 to day 8)
Procedure, shortened: (§3)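 Female Sprague–Dawley rats (150–170 g), six per group. Arthritis induced by subcutaneous plantar injection of 0.125 mg killed tubercle bacillus in liquid paraffin into the right hind paw. Dosing was 33 mg/kg orally, daily for 14 days, starting the day before adjuvant. Paw volumes were measured by mercury plethysmography every 2–3 days over 18 days. Primary lesion: right paw, days 0–8. Secondary lesions: right and left (uninjected) paws, days 9–18. Areas under the time-course curves were compared with controls by ANOVA.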

Rattus norvegicus [8] = assay: Ability to improve the adjuvant induced arthritis in right secondary lesion in rats at oral doses, 33 mg/kg; procedure, shortened: as §3
Cavia porcellus [9] = species: Cavia porcellus; assay: Tested for effect on the production of Lipoxygenase (LO) metabolite, 5-HETE in guinea pig peritoneal polymorphonuclear neutrophils at 30 uM concentration; procedure, shortened: as §2
Rattus norvegicus [10] = assay: Antiinflammatory activity was assessed by the ability to improve the adjuvant induced arthritis in left secondary lesion in rats at oral doses, 33 mg/kg (volume change in the uninjected paw measured from day 9 to day 18); procedure, shortened: as §3
Rattus norvegicus [11] = assay: Antiinflammatory activity was assessed by the ability to improve the adjuvant induced arthritis rats was determined by joint mobility of the paw at oral doses, 33 mg/kg; procedure, shortened: as §1
Cavia porcellus [12] = species: Cavia porcellus; assay: Tested for effect on the production of Lipoxygenase (LO) metabolite, 5,12-diHETE in guinea pig peritoneal polymorphonuclear neutrophils at 30 uM concentration; ND = no data; procedure, shortened: as §2
Cavia porcellus [13] = species: Cavia porcellus; assay: Tested for effect on the production of Lipoxygenase (LOX) metabolite, 5-HETE in guinea pig peritoneal polymorphonuclear neutrophils at 30 uM concentration; procedure, shortened: as §2
Rattus norvegicus [14] = species: Rattus norvegicus; assay: Antiinflammatory activity was assessed by the ability to improve the adjuvant induced arthritis in right primary lesion in rats(volume change in the injected paw measured from day 0 to day 8); procedure, shortened: as §3
Rattus norvegicus [15] = species: Rattus norvegicus; assay: Antiinflammatory activity was assessed by the ability to improve the adjuvant induced arthritis in right secondary lesion in rats (volume change in the injected paw measured from day 9 to day 18); procedure, shortened: as §3
Rattus norvegicus [16] = species: Rattus norvegicus; assay: Antiinflammatory activity was assessed by the ability to improve the adjuvant induced arthritis in left secondary lesion in rats (volume change in the […] to day 18)

Compound | Reduction (Rattus norvegicus [1]) | Reduction (Cavia porcellus [2]) | Reduction (Cavia porcellus [3]) | Reduction (Cavia porcellus [4]) | Reduction (Rattus norvegicus [5]) | Reduction (Cavia porcellus [6]) | Reduction (Rattus norvegicus [7]) | Reduction (Rattus norvegicus [8]) | Reduction (Cavia porcellus [9]) | Reduction (Rattus norvegicus [10]) | Reduction (Rattus norvegicus [11]) | Reduction (Cavia porcellus [12]) | Reduction (Cavia porcellus [13]) | Reduction (Rattus norvegicus [14]) | Reduction (Rattus norvegicus [15]) | Reduction (Rattus norvegicus [16])
CC(C(=O)O)c1cc(C(=O)c2ccccc2)ccc1O (centres undefined) | 38% | 52% | 75% | -55% | 61% | 77% | 30% | 37% | -27% |  |  |  |  |  |  | 
O=C(O)Cc1cc(C(=O)c2cccs2)ccc1O | 1% | 74% | 89% | -62% |  | 74% | 11% | 20% | -72% | 10% |  |  |  |  |  | 
O=C1Oc2ccc(C(=O)c3cccs3)cc2/C1=C/c1ccccc1 |  | 60% | 92% | -10% | 76% | 81% | 21% | 48% | -18% |  | 46% |  |  |  |  | 
C=CCOc1ccc(C(=O)c2cccs2)cc1C(C)C(=O)O (centres undefined) | -14% | 11% | 62% |  | 3% | 6% | 18% | -8% | -25% |  |  | -21% |  |  |  | 
CC1C(=O)Oc2ccc(C(=O)c3cccs3)cc21 (centres undefined) | 31% | 15% | 67% | 39% | 48% | 61% | 31% | 40% | 37% |  |  |  |  |  |  | 
NC1=NN(c2cccc(C(F)(F)F)c2)CC1 [BW-755C] |  | 82% | 90% | 40% |  | 79% |  |  |  |  |  |  | 45% |  |  | 
COc1ccc2c(c1)c(CC(=O)O)c(C)n2C(=O)c1ccc(Cl)cc1 [INDOMETHACIN] | 91% | 70% | 91% | -81% |  | 84% |  |  | -12% |  |  |  |  | 37% | 56% | 77%

Reference: ChEMBL document CHEMBL1123839, “5-Acyl-3-substituted-benzofuran-2(3H)-ones as potential antiinflammatory agents” (1987)
